In ChEMBL document CHEMBL3632476, “Novel spirobicyclic artemisinin analogues (artemalogues): Synthesis and antitumor activities” (Eur J Med Chem, 2015):

Tests used:
[1] = Cytotoxicity against human KB cells assessed as inhibition of cell proliferation after 72 hrs by SRB assay; format: functional, cell-based
How it was run: (§1)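 SRB assay. Cells were seeded, cultured overnight, then exposed to a gradient of agent concentrations for 72 h. Absorbance was read at 560 nm.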

[2] = Cytotoxicity against human KB/VCR cells assessed as inhibition of cell proliferation after 72 hrs by SRB assay; format: functional, cell-based; how it was run: as §1
A549 [3] = assay: Cytotoxicity against human A549 cells assessed as inhibition of cell proliferation after 72 hrs by SRB assay; format: functional, cell-based; details: A549, 72 h; how it was run: as §1
A549 [4] = assay: Selectivity index, ratio of IC50 for human A549 cells to IC50 for human KB cells; format: functional
KB [5] = assay: Selectivity index, ratio of IC50 for human KB/VCR cells to IC50 for human KB cells; format: functional
A549 [6] = assay: Potency index, ratio of IC50 for artemisinin to IC50 for test compound against human A549 cells; format: functional
[7] = Potency index, ratio of IC50 for artemisinin to IC50 for test compound against human KB/VCR cells; format: functional
KB [8] = assay: Potency index, ratio of IC50 for artemisinin to IC50 for test compound against human KB cells; format: functional
L1210 = assay: Cytotoxicity against mouse L1210 cells by MTT assay; format: functional, cell-based
HepG2 = assay: Cytotoxicity against human HepG2 cells by MTT assay; format: functional, cell-based

Structure (SMILES): CO[C@@H]1O[C@@H]2O[C@@]3(C)CC[C@H]4[C@H](C)CC[C@@H]([C@]15CC(c1ccc(Cl)cc1)=NO5)[C@@]24OO3
- IC50 [1]: > 20 µM
- IC50 [2]: > 20 µM

Structure (SMILES): COc1ccc2c(c1)CCN1O[C@@]3(C[C@H]21)[C@@H](OCCN1CCOCC1)O[C@@H]1O[C@@]2(C)CC[C@H]4[C@H](C)CC[C@@H]3[C@@]14OO2
- IC50 (A549 [3]): > 20 µM
- IC50 [1]: > 20 µM
- IC50 [2]: > 20 µM

Structure (SMILES): COc1ccc2c(c1)CCN1O[C@@]3(C[C@H]21)[C@H](OC)O[C@@H]1O[C@@]2(C)CC[C@H]4[C@H](C)CC[C@@H]3[C@@]14OO2
- IC50 (A549 [3]): > 20 µM
- IC50 [1]: > 20 µM
- IC50 [2]: > 20 µM

Structure (SMILES): COc1ccc(C2=NO[C@@]3(C2)C(=O)O[C@@H]2O[C@@]4(C)CC[C@H]5[C@H](C)CC[C@@H]3[C@@]25OO4)cc1OC
- IC50 (A549 [3]): > 20 µM
- IC50 [1]: > 20 µM
- IC50 [2]: > 20 µM

Structure (SMILES): COc1ccc(C2=NO[C@@]3(C2)C(=O)O[C@@H]2O[C@@]4(C)CC[C@H]5[C@H](C)CC[C@@H]3[C@@]25OO4)cc1
- IC50 (A549 [3]): > 20 µM
- IC50 [1]: > 20 µM
- IC50 [2]: > 20 µM

Structure (SMILES): COc1ccc2c(c1)CCN1O[C@@]3(C[C@H]21)[C@@H](F)O[C@@H]1O[C@@]2(C)CC[C@H]4[C@H](C)CC[C@@H]3[C@@]14OO2
- IC50 [1]: > 20 µM
- IC50 [2]: > 20 µM

Structure (SMILES): COc1ccc2c(c1)CCN1O[C@@]3(C[C@H]21)C(=O)O[C@@H]1O[C@@]2(C)CC[C@H]4[C@H](C)CC[C@@H]3[C@@]14O2
- IC50 [1]: 15.4 µM
- IC50 [2]: 13.4 µM

Structure (SMILES): CO[C@H]1O[C@@H]2O[C@@]3(C)CC[C@H]4[C@H](C)CC[C@@H]([C@]15CC(c1ccc(Cl)cc1)=NO5)[C@@]24OO3
- IC50 [1]: > 20 µM
- IC50 [2]: > 20 µM

Structure (SMILES): CO[C@@H]1O[C@@H]2O[C@@]3(C)CC[C@H]4[C@H](C)CC[C@@H]([C@]15CC(c1c(Cl)cccc1Cl)=NO5)[C@@]24OO3
- IC50 (A549 [3]): > 20 µM
- IC50 [1]: > 20 µM
- IC50 [2]: > 20 µM

Structure (SMILES): COc1ccc2c(c1)CCN1O[C@@]3(C[C@@H]21)C(=O)O[C@@H]1O[C@@]2(C)CC[C@H]4[C@H](C)CC[C@@H]3[C@@]14O2
- IC50 [1]: > 20 µM
- IC50 [2]: > 20 µM

Structure (SMILES): C[C@@H]1CC[C@@H]2[C@]34OO[C@](C)(CC[C@@H]13)O[C@H]4OC(=O)[C@@]21C[C@@H]2CCCN2O1
- IC50 (A549 [3]): 10.5 µM
- IC50 [1]: 2.34 µM
- IC50 [2]: 3.35 µM

Structure (SMILES): CC[C@]1(O)C[C@H]2CN(CCc3c([nH]c4ccccc34)[C@@](C(=O)OC)(c3cc4c(cc3OC)N(C=O)[C@H]3[C@@](O)(C(=O)OC)[C@H](OC(C)=O)[C@]5(CC)C=CCN6CC[C@]43[C@@H]65)C2)C1 [VINCRISTINE]
- IC50 (A549 [3]): 0.0368 µM
- IC50 [1]: 0.00087 µM
- IC50 [2]: 0.387 µM

Structure (SMILES): C[C@@H]1CC[C@@H]2[C@]34OO[C@](C)(CC[C@@H]13)O[C@H]4OC(=O)[C@@]21CC(c2c(Cl)cccc2Cl)=NO1
- IC50 (A549 [3]): > 20 µM
- IC50 [1]: > 20 µM
- IC50 [2]: > 20 µM

Structure (SMILES): COc1ccc2c(c1)CCN1O[C@@]3(C[C@H]21)[C@@H](OC)O[C@@H]1O[C@@]2(C)CC[C@H]4[C@H](C)CC[C@@H]3[C@@]14OO2
- IC50 (A549 [3]): > 20 µM
- IC50 [1]: > 20 µM
- IC50 [2]: > 20 µM

Structure (SMILES): C[C@@H]1CC[C@@H]2[C@]34OO[C@](C)(CC[C@@H]13)O[C@H]4OC(=O)[C@@]21C[C@@H]2c3ccccc3CCN2O1
- Ratio IC50 (A549 [4]): 3
- IC50 (A549 [3]): 9.93 µM
- IC50 [1]: 2.91 µM
- Ratio IC50 (KB [5]): 3
- IC50 [2]: 14 µM

Structure (SMILES): C[C@@H]1CC[C@@H]2[C@]34OO[C@](C)(CC[C@@H]13)O[C@H]4OC(=O)[C@@]21C[C@@H]2COCCN2O1
- IC50 [1]: > 20 µM
- IC50 [2]: > 20 µM

Structure (SMILES): COc1ccc2c(c1)CCN1O[C@@]3(C[C@H]21)[C@@H](OCCN1CCN(C)CC1)O[C@@H]1O[C@@]2(C)CC[C@H]4[C@H](C)CC[C@@H]3[C@@]14OO2
- IC50 (A549 [3]): > 20 µM
- IC50 [1]: 17.9 µM
- IC50 [2]: 16.9 µM

Structure (SMILES): CO[C@H]1O[C@@H]2O[C@@]3(C)CC[C@H]4[C@H](C)CC[C@@H]([C@]15CC(c1c(Cl)cccc1Cl)=NO5)[C@@]24OO3
- IC50 (A549 [3]): 14.4 µM
- IC50 [1]: 5.29 µM
- IC50 [2]: 5.06 µM

Structure (SMILES): COc1ccc2c(c1)CCN1O[C@@]3(C[C@H]21)C(=O)O[C@@H]1O[C@@]2(C)CC[C@H]4[C@H](C)CC[C@@H]3[C@@]14OO2
- Ratio IC50 (A549 [6]): 4
- IC50 (A549 [3]): 5.01 µM
- IC50 [1]: 1.47 µM
- IC50 [2]: 3.16 µM
- Ratio IC50 [7]: 4
- Ratio IC50 (KB [8]): 4

Structure (SMILES): COc1cc(C2=NO[C@@]3(C2)C(=O)O[C@@H]2O[C@@]4(C)CC[C@H]5[C@H](C)CC[C@@H]3[C@@]25OO4)cc(OC)c1OC
- IC50 (A549 [3]): > 20 µM
- IC50 [1]: > 20 µM
- IC50 [2]: > 20 µM

Structure (SMILES): C[C@H]1[C@@H](O[C@H](C#N)c2ccc(Br)cc2)O[C@@H]2O[C@@]3(C)CC[C@H]4[C@H](C)CC[C@@H]1[C@@]24OO3
- IC50 (L1210): 0.01 µM

Structure (SMILES): COc1ccc2c(c1)CCN1O[C@@]3(C[C@H]21)[C@H](F)O[C@@H]1O[C@@]2(C)CC[C@H]4[C@H](C)CC[C@@H]3[C@@]14OO2
- IC50 [1]: > 20 µM
- IC50 [2]: > 20 µM

Structure (SMILES): CCCCCCCCCCCCCCNC(=O)C[C@H]1O[C@@H]2O[C@@]3(C)CC[C@H]4[C@H](C)CC[C@@H]([C@H]1C)[C@@]24OO3
- IC50 (HepG2): 0.46 µM

Structure (SMILES): CCO[C@H]1O[C@@H]2O[C@@]3(C)CC[C@H]4[C@H](C)CC[C@@H]([C@]15C[C@@H]1c6ccc(OC)cc6CCN1O5)[C@@]24OO3
- IC50 (A549 [3]): > 20 µM
- IC50 [1]: > 20 µM
- IC50 [2]: > 20 µM

Structure (SMILES): C[C@@H]1CC[C@@H]2[C@]34OO[C@](C)(CC[C@@H]13)O[C@H]4OC(=O)[C@@]21CC(c2ccc(Cl)cc2)=NO1
- IC50 (A549 [3]): > 20 µM
- IC50 [1]: 13.9 µM
- IC50 [2]: 14 µM

Structure (SMILES): COc1cc2c(cc1OC)[C@@H]1C[C@]3(ON1CC2)C(=O)O[C@@H]1O[C@@]2(C)CC[C@H]4[C@H](C)CC[C@@H]3[C@@]14OO2
- IC50 (A549 [3]): > 20 µM
- IC50 [1]: > 20 µM
- IC50 [2]: > 20 µM

Structure (SMILES): C[C@@H]1CC[C@@H]2[C@]34OO[C@](C)(CC[C@@H]13)O[C@H]4OC(=O)[C@@]21CC(c2ccccc2)=NO1
- IC50 (A549 [3]): > 20 µM
- IC50 [1]: > 20 µM
- IC50 [2]: > 20 µM

Structure (SMILES): COc1cc2c(cc1OC)[C@H]1C[C@]3(ON1CC2)C(=O)O[C@@H]1O[C@@]2(C)CC[C@H]4[C@H](C)CC[C@@H]3[C@@]14OO2
- IC50 (A549 [3]): 4.69 µM
- IC50 [1]: 2.53 µM
- IC50 [2]: 2.35 µM

Structure (SMILES): COc1ccc2c(c1)CCN1O[C@@]3(C[C@@H]21)C(=O)O[C@@H]1O[C@@]2(C)CC[C@H]4[C@H](C)CC[C@@H]3[C@@]14OO2
- IC50 [1]: > 20 µM
- IC50 [2]: > 20 µM

Structure (SMILES): C[C@@H]1CC[C@@H]2[C@]34OO[C@](C)(CC[C@@H]13)O[C@H]4OC(=O)[C@@]21C[C@H]2c3ccccc3CCN2O1
- IC50 [1]: > 20 µM
- IC50 [2]: > 20 µM

Structure (SMILES): CCO[C@@H]1O[C@@H]2O[C@@]3(C)CC[C@H]4[C@H](C)CC[C@@H]([C@]15C[C@@H]1c6ccc(OC)cc6CCN1O5)[C@@]24OO3
- IC50 (A549 [3]): > 20 µM
- IC50 [1]: > 20 µM
- IC50 [2]: > 20 µM

Structure (SMILES): C[C@@H]1CC[C@H]2[C@@H](C)C(=O)O[C@@H]3O[C@@]4(C)CC[C@@H]1[C@]32OO4 [ARTEMISININ]
- IC50 (A549 [3]): > 20 µM
- IC50 [1]: > 20 µM
- IC50 [2]: > 20 µM

Structure (SMILES): COC(=O)c1ccc(C2=NO[C@@]3(C2)C(=O)O[C@@H]2O[C@@]4(C)CC[C@H]5[C@H](C)CC[C@@H]3[C@@]25OO4)cc1
- IC50 [1]: > 20 µM
- IC50 [2]: > 20 µM
